Common to all, as to assay type: functional, organism-based
The test system of assay [1] is Human immunodeficiency virus 1. Put plainly: Antiviral activity against HIV1 isolate with RT K103N-V108I mutation. The essentials:
(§1)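 VSV-G-pseudotyped pNL4-3.Luc.R−E− molecular clones carrying the RT mutations, single-round infection of HeLa-JC53 cells (15,000/well) at MOI 0.03. Compounds serially diluted 1:4 in DMSO then in phenol red-free DMEM with 2% FBS, final DMSO 0.2%. Incubated 48 h at 37°C, 5% CO2. Luciferase read-out by chemiluminescence gives the EC50. Fold change is relative to wt virus, mean of two tests.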

The subject of assay [2] is Human immunodeficiency virus 1. Put plainly: Antiviral activity against HIV1 isolate with RT K103N-L100I mutation. The essentials:
as §1

The test system of assay [3] is Human immunodeficiency virus 1. Nature of the assay: Antiviral activity against HIV1 isolate with RT K103N mutation. The procedure, abridged: as §1
Assay [4] has as its system Human immunodeficiency virus 1. Nature of the assay: Antiviral activity against HIV1 isolate with RT Y188L mutation. The essentials: as §1
Assay [5] concerns Human immunodeficiency virus 1. Nature of the assay: Antiviral activity against HIV1 isolate with RT K103N-K101Q-P225H mutation. The essentials:
as §1

The test system of assay [6] is Human immunodeficiency virus 1. Nature of the assay: Antiviral activity against HIV1 isolate with RT K103N-Y188L mutation. The procedure, abridged: as §1
The test system of assay [7] is Human immunodeficiency virus 1. Put plainly: Antiviral activity against HIV1 isolate with RT K103N-V108I-P225H mutation. The procedure, abridged:
as §1

For assay [8], the system named is Human immunodeficiency virus 1. Nature of the assay: Antiviral activity against wild type HIV1.
Assay [9] deals with Human immunodeficiency virus 1. Nature of the assay: Antiviral activity against HIV1 isolate with RT G190A mutation. The procedure, abridged: as §1
Assay [10] concerns Human immunodeficiency virus 1. Nature of the assay: Antiviral activity against HIV1 isolate with RT K103N-Y181C mutation. The procedure, abridged: as §1
The subject of assay [11] is Human immunodeficiency virus 1. Put plainly: Antiviral activity against HIV1 isolate with RT A98G mutation. The procedure, abridged:
as §1

The subject of assay [12] is Human immunodeficiency virus 1. Put plainly: Antiviral activity against HIV1 isolate with RT K103N-K101Q mutation. The essentials:
as §1

Assay [13] relates to Human immunodeficiency virus 1. Nature of the assay: Antiviral activity against HIV1 isolate with RT K103N-V108I-A98G mutation. The procedure, abridged: as §1
The subject of assay [14] is Human immunodeficiency virus 1. Nature of the assay: Antiviral activity against HIV1 isolate with RT G190S mutation. The essentials:
as §1

Assay [15] concerns Human immunodeficiency virus 1. Put plainly: Antiviral activity against HIV1 isolate with RT K103N-F227L mutation. The procedure, abridged:
as §1

Assay [16] has as its system Human immunodeficiency virus 1. Nature of the assay: Antiviral activity against HIV1 isolate with RT Y181C mutation. The procedure, abridged: as §1
Assay [17] deals with Human immunodeficiency virus 1. Nature of the assay: Antiviral activity against HIV1 isolate V106I-Y188L mutant.
Assay [18] relates to Human immunodeficiency virus 1. Put plainly: Antiviral activity against HIV1 isolate with RT V106I mutation. The procedure, abridged: as §1
In assay [19] the test system is Human immunodeficiency virus 1. Put plainly: Antiviral activity against HIV1 isolate with RT K103N-P225H mutation. The procedure, abridged: as §1
Assay [20] deals with Human immunodeficiency virus 1. Put plainly: Antiviral activity against HIV1 isolate with RT K101E mutant. The procedure, abridged: as §1

Regarding `O=C1Nc2ccc(Cl)cc2[C@@](C#CC2CC2)(C(F)(F)F)O1` [EFAVIRENZ], the EC50 in [1] was 8.63 nM; in [2], 258 nM; in assay [3], 2.73 nM; in assay [4] it was 24.4 nM; in [5] it was 78.4 nM; in assay [6], over 2500 nM. Also, the EC50 in [7] came to 77.1 nM; in assay [8] it was 0.17 nM; in assay [9], 0.48 nM; in assay [10] it was 4.24 nM; in assay [11], 0.64 nM; in [12], 12.7 nM. Besides, the EC50 came to 67.9 nM in [13]; 14.3 nM in assay [14]; 2.26 nM in assay [15]; 0.33 nM in [16]; 136 nM in assay [17]; 0.27 nM in [18]. The EC50 in assay [19] is 34.9 nM; in [20] it was 0.74 nM.

Usually EC50 stands for the concentration that produces a half-maximal response.

These data come from ChEMBL document CHEMBL1142195, “A novel nonnucleoside analogue that inhibits human immunodeficiency virus type 1 isolates resistant to current nonnucleoside reverse transcriptase inhibitors” (Antimicrob Agents Chemother, 2007).
